The source made the active and inactive calls. The rule behind the calls is not given here.
Columns and labels:
[1] = biological target: T1, Muscarinic acetylcholine receptor (Homo sapiens) (UniProt P20309+P08173+P11229+P08172+P08912); experiment: Tested for agonist activity at Muscarinic acetylcholine receptor in guinea pig ileum; assay type: functional, tissue-based; conditions: Cavia porcellus, target entry is the homologue from another species
[2] = biological target: T1, Muscarinic acetylcholine receptor (Homo sapiens); experiment: Tested for agonist activity at muscarinic receptor in guinea pig ileum, expressed as equipotent molar ratio relative to carbamylcholine.; assay type: functional, tissue-based; conditions: Cavia porcellus
[3] = Acute toxicity in mice; assay type: organism-based; conditions: mouse, in vivo
In short: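 Mice given compound intravenously; LD50 determined by the up and down method for small samples. Mortality counted at 15 min.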

[4] = Tested for its effect on contraction of frog rectus abdominis muscle, expressed as equipotent molar ratio relative to carbamylcholine.; assay type: functional
In short: (§1)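 Rana pipiens rectus abdominis held at 20 °C in aerated Clark-Ringer solution, pH 7.4. Each drug concentration applied for 5 min. Equipotent molar ratio relative to carbachol determined in three-point assays.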

[5] = species: Mus musculus; experiment: Tested for tremorolytic activity in mice, expressed as dose required to double the dose of oxotremorine inducing a predetermined (grade 2) tremor intensity.; assay type: functional
In short: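 Antagonist given i.p. to groups of six or more mice at four linearly spaced doses including zero, 15 min before i.v. oxotremorine (log dose series, 0.1 log spacing). Median oxotremorine dose evoking grade 2 tremor estimated by Dixon up-and-down method, tremor scored visually over first 5 min. The antagonist dose doubling that median dose was found by linear regression.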

[6] = species: Mus musculus; experiment: Tested for mydriatic activity in mice, expressed as the dose required to cause half-maximal pupillary dilation.; assay type: functional
[7] = species: Cavia porcellus; experiment: Relative efficacy calculated from KA and ED50 values; assay type: functional
In short: (§2)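 Isolated guinea pig ileum. Control agonist dose-response curves were run, then tissue treated with propylbenzilylcholine mustard 2×10⁻⁸ M for 15–20 min, cutting maximal response by 20–80%. Double-reciprocal plots of equieffective agonist concentrations before and after treatment gave K_A (Furchgott method). Relative efficacy was derived from K_A and ED50; occupancy for 50% response was taken as 100ED50/(K_A + ED50).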

[8] = biological target: T1, Muscarinic acetylcholine receptor (Homo sapiens); conditions: Cavia porcellus; Ileum
[9] = biological target: T1, Muscarinic acetylcholine receptor (Homo sapiens); conditions: Cavia porcellus; Ileum; remark: listed apart in the source
[10] = species: Cavia porcellus; experiment: Percent occupancy for 50% response calculated from (100 x ED50)/(KA+ED50).; assay type: functional; in short: as §2
[11] = system: frog; experiment: Tested for its effect on contraction of frog rectus abdominis muscle, expressed as equipotent molar ratio relative to carbamylcholine; Inactive; assay type: functional, tissue-based; in short: as §1

Structure (SMILES)	ED50 [1]	EPMR [2]	LD50 [3] [µmol/kg]	EPMR [4]	ED50 [5] [µmol/kg]	other results
C[C@H]1CCC(=O)N1CC#CC[N+](C)(C)C.[I-]	1.3	20	3.5	8.8		
CC1CCC(=O)N1CC#CCN1CCCC1 (racemic)				116	0.4	ED50 [6]: 9 µmol/kg
C[C@@H]1CCC(=O)N1CC#CCN1CCCC1			45	141	0.19	ED50 [6]: 4.8 µmol/kg
C[C@@H](C#CCN1CCCC1)N1CCCC1=O					20	
C[C@H]1CCC(=O)N1CC#CCN1CCCC1			40	132	4.2	ED50 [6]: 66 µmol/kg
O=C1CCCN1CC#CCN1CCCC1 [OXOTREMORINE]		0.42	6.7	49		Relative efficacy [7]: 1; ED50 [8]: 0.026 µM l-1; KA [9]: 0.68; Occupancy [10]: 3.5%
C[C@@H]1CCC(=O)N1CC#CCN(C)C	0.29 µM l-1	4.6	426		2.4	KA [1]: 2.34; EPMR [11]: inactive; Relative efficacy [7]: 0.29; Occupancy [10]: 11%
C[C@H]1CCC(=O)N1CC#CCN(C)C	4.6 µM l-1	73.9	183		50	EPMR [11]: inactive
C[C@@H]1CCC(=O)N1CC#CC[N+](C)(C)C.[I-]	0.076	1.2	8.9	10		
CN1[C@@H]2CC[C@H]1C[C@@H](OC(=O)C(CO)c1ccccc1)C2 (stereo partly drawn) [ATROPINE]					0.86	
CC1CCC(=O)N1CC#CCN(C)C (racemic)	0.55 µM l-1	8.8			5.5	
CN(C)CC#CCN1CCCC1=O						Relative efficacy [7]: 6.51; KA [9]: 22.9 µM l-1; Occupancy [10]: 0.55%
C[C@H](C#CCN1CCCC1)N1CCCC1=O					0.26	
